Bioassay records: PubChem, The Scripps Research Institute Molecular Screening Center
Shown are actives, neighbours in structure and some others; about 1.8% of the full set was active somewhere.
CHRM5 agonist – agonists of human muscarinic M5 receptor (CHRM5). CHO-K1 hM5 cells, Fluo-8 calcium fluorescence; 0% DMSO wells, 100% maximal acetylcholine response. 360,000 compounds, 0.19% hits. activation, % at 3 µM. P08912;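 active = activation above the run's mean over test compounds plus 3 SD, cut at about 23% in these data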;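 note: signal is peak over basal fluorescence ratio across the kinetic read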
Target sequence (P08912 whole entry, looked up): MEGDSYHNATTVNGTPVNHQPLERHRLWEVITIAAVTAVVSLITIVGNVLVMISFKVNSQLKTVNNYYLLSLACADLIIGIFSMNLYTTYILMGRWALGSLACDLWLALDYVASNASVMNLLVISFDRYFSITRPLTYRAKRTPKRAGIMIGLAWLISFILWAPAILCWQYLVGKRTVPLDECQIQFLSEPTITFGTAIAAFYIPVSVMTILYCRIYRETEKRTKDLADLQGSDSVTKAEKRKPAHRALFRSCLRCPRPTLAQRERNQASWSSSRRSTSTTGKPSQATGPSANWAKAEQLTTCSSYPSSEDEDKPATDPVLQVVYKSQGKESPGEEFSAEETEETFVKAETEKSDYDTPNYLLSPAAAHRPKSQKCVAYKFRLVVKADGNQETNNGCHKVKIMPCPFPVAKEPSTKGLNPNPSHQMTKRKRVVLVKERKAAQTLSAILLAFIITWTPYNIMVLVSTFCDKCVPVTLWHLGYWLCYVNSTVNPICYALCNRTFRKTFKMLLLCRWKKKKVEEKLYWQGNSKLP
CHRM4 PAM – CHRM4 positive allosteric modulation | 360,000 compounds, 0.4% hits | P08173 | AID 624126 | CHO-K1 hM4/Gqi5, Fluo-8 calcium fluorescence, ACh EC20; 0% = ACh EC20, 100% = maximal ACh | activation, % at 3 µM;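 active = activation above its plate's cutoff, the mean activation of sample wells plus 3 SD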
CHRM4 antagonist – CHRM4 antagonism in calcium assay; 360,000 compounds, 0.73% hits; AID 624125; CHO-hM4 cells, ACh EC80, Fluo-8 calcium fluorescence; P08173; inhibition, % at 3 µM;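 active = inhibition above its plate's cutoff, the mean inhibition of sample wells plus 3 SD, cut at about 27% in these data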
M5 PAM – CHRM5 positive allosteric modulation. CHO-K1 hM5, Fluo-8 calcium, ACh EC20 PAM; 0% = ACh EC20, 100% = ACh EC100. activation, % at 3 µM. 360,000 compounds, 0.3% hits;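 active = activation above the run cutoff, the mean activation of all test compounds plus 3 SD, cut at about 18% in these data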
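Assay system: CHO-K1 hM5 cells. Also added: acetylcholine at EC20 concentration, added after compound. Dosing: 3 µM, single dose. Times: compound preincubation 140 s before EC20 acetylcholine addition. Signal: Fluo-8 calcium fluorescence. Measure: % activation relative to EC20 and EC100 ACh responses. Repeats: singlicate, one well per test compound.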
M4 ag – agonists of human muscarinic M4 receptor (CHRM4). CHO-K1 hM4/Gqi5, Fluo-8 calcium fluorescence; vehicle 0%, full acetylcholine response 100%. activation, % at 3 µM. 360,000 compounds, 0.14% hits. AID 624127;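 active = activation above the run mean over all test wells plus 3 SD, cut at about 32% in these data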;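 note: peak over basal fluorescence ratio per well then scaled between controls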
CHRM5 antagonist – blocks acetylcholine activation of human M5 receptor; inhibition, % at 3 µM; CHO-hM5 cells, Fluo-8 calcium fluorescence, ACh EC80; 360,000 compounds, 0.59% hits; P08912; AID 624040;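 active = inhibition above a per-plate cutoff, the mean of that plate's test compounds plus 3 SD, cut at about 27% in these data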
Numbers stand for hits; . = inactive; ! = a repeat was not active.

SMILES	CHRM5 agonist	CHRM4 PAM	CHRM4 antagonist	M5 PAM	M4 ag	CHRM5 antagonist
O=c1nc(SCc2c(F)cccc2Cl)nc(-c2ccc(Cl)cc2)[nH]1	.	39	.	.	.	.
c1ccc(-c2nc3ccccc3[nH]2)cc1	.	.	.	.	.	.
O=C(c1ccccc1)c1ccc2nc(-c3ccc(NC(=O)c4ccccc4Br)cc3)[nH]c2c1	.	.	28.1	.	.	.
CCOC(=O)c1ccc(N2CCN(c3ccccc3F)CC2)c(NC(=O)Nc2ccccc2)c1	.	.	36	.	.	40
C[C@H](CO)N1C[C@H](C)[C@@H](CN(C)Cc2ccncc2)Oc2c(NS(=O)(=O)c3ccccc3)cccc2C1=O	.	.	.	.	.	.
Cc1ccc(CN2C(=O)CSCC2(C)C(=O)NC(C)C)cc1 (centres undefined)	.	.	.	.	.	.
Cc1ccc2cc3c(=O)n(C)cc(C=O)c3nc2c1	.	.	.	.	.	.
CC(O)c1nc2ccccc2n1C/C=C/c1ccccc1 (centres undefined)	.	.	.	.	.	.
Cc1ccc(NC(=O)COC(=O)CN2CCSC2=O)cc1Cl	.	.	.	.	.	.
CCNC(=O)NC(=O)CSc1ccc(S(=O)(=O)N(C)C2CCCCC2)cn1	.	.	.	.	.	.
CCC(=O)N1CCc2cc(Br)cc(S(=O)(=O)CCC(=O)NCC3CCCO3)c21 (centres undefined)	.	.	.	18.8	.	.
CCCCCCCCCCOC(=O)Cn1c(COc2ccccc2)[n+](C)c2ccccc21	.	.	37.7	.	.	32.8
Cc1nc2nc(C)n(CCN3CCOCC3)c(=O)c2c(-c2cccc([N+](=O)[O-])c2)c1C(=O)CCCCCCCCCCN1CCC(c2ccccc2)(c2ccccc2)CC1	.	.	94.6	.	.	95.8
CNC(=O)c1cc(Oc2ccc(NC(=O)c3[nH]c(-c4ccccc4)c4c3C(=O)N(C)C4=O)cc2)ccn1	.	23	.	.	.	.
CCN(c1ccccc1)S(=O)(=O)c1ccc(NC(=O)c2nc(S(C)(=O)=O)ncc2Cl)cc1	.	.	75	.	36	29
Cc1sc(NC(=O)CN(CCc2ccccc2)C(=O)C2CC2)c(C(N)=O)c1C	.	.	.	.	.	.
COc1ccc(CNC(=O)c2cccc3c(-c4cccc(C(N)=O)c4)coc23)cc1OC	.	.	.	.	.	27
O=C(Cn1nnc(-c2ccc([N+](=O)[O-])cc2)n1)NNC(=O)c1ccccc1	.	.	.	.	.	31
CCS(=O)(=O)c1ncc(Cl)c(C(=O)Nc2ccc(S(=O)(=O)N(C)c3ccccc3)cc2)n1	.	.	59	.	.	.
Cc1ccc(C)c(N/C(N)=N/c2nc(C)cc(C)n2)c1	30	.	66	.	91	.
Cc1ccc(-c2nn(-c3ccccc3)cc2/C=N/NC(=O)c2ccc(Br)o2)cc1	.	.	.	.	.	.
O=C(NCc1ccncc1)c1cccc(Cn2cc(Br)cn2)c1	.	.	82	.	.	.
Cn1ccc(C(=O)N/N=C/c2c[nH]c3ccccc23)n1	.	.	.	27.8	.	.
COc1cc(C#Cc2c(-c3cncn3C)n(C)c3ccc(-c4cnc(N5CCOCC5)nc4)cc23)cc(OC)c1	.	.	.	.	.	.
COc1ccccc1-c1ccc(/C=C2/C=C(C)OC2=O)o1	.	.	.	.	.	.
SMILES	CHRM5 agonist	CHRM4 PAM	CHRM4 antagonist	M5 PAM	M4 ag	CHRM5 antagonist
O=S(=O)(c1ccccc1Br)N1CCN(c2ncccn2)CC1	.	.	.	.	.	.
O=[N+]([O-])c1ccc(N=Nc2c(Cl)cc(O)cc2Cl)cc1	.	.	.	.	.	30
O=C(NC1CC1)C1CCN(C2CCN(C(=O)/C=C/c3cccs3)CC2)CC1	.	.	.	28	.	29
c1ccc2c(c1)ccc1ncccc12	.	21	.	.	.	.
COc1ccc(NC(=O)CCc2nnc3ccc(NCc4ccco4)nn23)cc1	.	39	.	28	.	.
COc1cccc(CNC(=O)CN2C(=O)c3ccccc3S2(=O)=O)c1	.	25	.	.	.	.
Cc1ccc2nc(NC(=O)C3CCN(S(=O)(=O)c4cc([N+](=O)[O-])ccc4Cl)CC3)sc2c1	.	.	.	.	.	30.2
COc1cc(C(=O)NC2CC(C)(C)Cc3c2cnn3-c2ccccc2)cc(OC)c1OC (centres undefined)	.	.	.	.	.	.
O=C1C=CC(=O)N1c1ccccc1N1C(=O)C=CC1=O	.	.	.	.	.	.
N#Cc1c(Cc2cccc3ccccc23)nn(CCO)c1N	.	25	.	.	.	.
C[N+]1(C)CCC(OC(=O)C(O)(c2ccccc2)C2CCCC2)C1 (centres undefined)	.	.	98.9	.	.	98.4
COc1ccc(-c2csc(N(CCCN(C)C)C(=O)c3ccc(C)cc3)n2)cc1	.	49	49	.	.	.
COc1ccccc1N1CCN(C(=O)c2oc3c(c2C)C(=O)CC(C)(C)C3)CC1	.	.	.	.	.	29.5
CCOC(=O)c1c(C)n(C)c2ccc(OC)c(NC(=O)CN3CCC(C(=O)OCC)CC3)c12	.	.	.	.	.	.
COc1ccc(CCNC(=O)c2ccc(CSc3ccc(Cl)cc3)o2)cc1OC	.	.	30	.	.	.
COCCNC(=O)C1(C)CCCN(C(=O)c2c(F)ccc(C)c2F)C1 (centres undefined)	.	.	.	.	.	.
CCC(C)NC(=O)C1CCCN(c2nc(C)cc(OC)n2)C1 (centres undefined)	.	25	.	20	.	.
COC(=O)Cc1ccc(OC2(C)CCN(Cc3ccc(-c4ccccn4)cc3)C2)cc1 (centres undefined)	.	.	34	.	.	.
CCn1c2ccccc2c2nnc(SCCN3CCOCC3)nc21	.	.	.	.	.	.
COc1ccc(N2C(=O)CC(Cc3ccccc3)C2=O)cc1 (centres undefined)	.	.	.	.	.	.
Cc1csc(=O)n1CC(=O)Nc1ccc(Cl)c(Cl)c1	.	.	.	.	.	.
CC(C)n1cnc2c(N(C)c3ccccc3)nc(N(CCN(C)C)Cc3ccccc3)nc21	.	.	.	.	.	34.2
N=c1n(CCCOc2ccccc2Cl)c2ccccc2n1CC(N)=O	.	.	.	.	.	.
Cc1cc(NC(=O)COC(=O)C2CCCN2C(=O)c2cccs2)no1 (centres undefined)	.	.	.	31.7	.	.
Cn1cc(C(=O)c2cccc(Cl)c2Cl)cc1C(=O)O	.	.	.	21	.	.
COc1ccc2c(c1)CCc1sc(NC(=O)c3ccco3)nc1-2	.	28.2	.	.	.	.
COc1cc(CCC(=O)OCC(=O)Nc2cc(S(=O)(=O)N3CCOCC3)ccc2Cl)cc(OC)c1OC	.	.	.	.	.	.
COc1ccc(OC)c(/C=N/NC(=O)C(=O)N2CCCC2)c1	.	22.4	.	.	.	.
